# Measured values reported in PubChem BioAssay AID743247 (Broad Institute, 2014).
# Where “and” joins values, the source holds several entries; their conditions need not be identical. Identical values can stand only once. In all, about 350,000 compounds went through this assay and about 300 (0.086%) were called active. The sample holds actives, similar compounds and a random draw of the others, so the mix is not that of the screen. A number with no mark means an inactive call.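 The calls were made as follows: active = mean inhibition across replicates of 30% or more, regardless of how many single replicates reach that level; inconclusive = mean under 30% yet at least half of replicates reach 30%; inactive = the rest.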
# Experiment: inhibitors of fibronectin matrix deposition, primary screen, AH1F cells, Alexa488-fibronectin fluorescence, plate reader (AID 743247);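 also: positive control wells lacked labelled fibronectin entirely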
# Conditions: AH1F fibroblasts, overnight, at 12.6 µM, active compounds read high
# Summary of the method: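 Assay system: AH1F fibroblasts assembling fluorescent fibronectin matrix; Amount: 10000 AH1F cells per well; Buffer or medium: DMEM, 2% serum; Probe or stimulus: Alexa488-fibronectin, 24 nM final in well; Doses: single compound dose, delivered by pin transfer; Incubation: 1 h adhesion, overnight exposure; Measured by: fluorescence 485/525 nm; Read-out: fibronectin deposition inhibition.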
row,SMILES,inhibition
1,COc1ccccc1NC(=O)N[C@H]1CC[C@H](CCNC(=O)Cc2ccccn2)O[C@@H]1CO,1.21%
2,C[C@@H]1CN([C@H](C)CO)C(=O)c2ccccc2-c2ccccc2CO[C@H]1CN(C)S(=O)(=O)c1ccsc1,1.86%
3,CC[C@@H]1CC=CC[C@H](C)Oc2ccccc2C(=O)N(C)[C@H](Cc2ccccc2)C(=O)N1 (mixture of isomers),-1.05%
4,CNC(=O)C[C@@H]1CC[C@@H]2[C@H](COc3ccc(NC(=O)c4cccs4)cc3C(=O)N2C)O1,-9.79%
5,C[C@H]1CCCCO[C@@H](CN(C)C(=O)Nc2ccccc2)[C@@H](C)CN([C@@H](C)CO)C(=O)c2cc(NC(=O)CCC(F)(F)F)ccc2O1,-5.23%
6,O=C(C[C@H]1C[C@H]2c3cc(NC(=O)CC4CC4)ccc3O[C@H]2[C@H](CO)O1)NCc1cc(F)ccc1F,-4.07%
7,O=C1CCCCn2nncc2COC[C@@H](Cc2ccccc2)N1,5.42%
8,CC(=O)N(C)C[C@@H]1Oc2ccc(NC(=O)NC(C)C)cc2C(=O)N(C)C[C@H]1C,0.044%
9,CC(=O)NC[C@H]1[C@H](c2ccc(C3=CCCCC3)cc2)[C@@H](CO)N1C(=O)NC(C)C,-4.24%
10,CN1c2ccc(-c3cccc(C#N)c3)cc2[C@@H]2[C@@H](CCN2C(=O)NC2CCCCC2)[C@@H]1CO,-3.13%
11,O=C(NC(=O)c1ccccc1)Nc1ccccc1O,-0.509%
12,NC(c1ccccc1)c1csc(NC(=O)Nc2cccc(C(F)(F)F)c2)n1 (stereo unspecified),0.914%
13,Cc1ccc(S(=O)(=O)Nc2ccc3c(c2)C(=O)N([C@@H](C)CO)C[C@@H](C)[C@@H](CN(C)Cc2ccc(C(F)(F)F)cc2)OCCCC[C@@H](C)O3)cc1,7.11%
14,C[C@@H]1CN(C)C(=O)c2cccc(N(C)C)c2O[C@H]1CN(C)S(C)(=O)=O,-2.39%
15,O=C(C[C@@H]1CC[C@@H](NS(=O)(=O)c2ccc(F)cc2)[C@@H](CO)O1)NCCc1ccncc1,-5.79%
16,C[C@H](CO)N1C[C@H](C)[C@@H](CN(C)C(=O)Nc2cccc(F)c2)OCc2ccccc2-c2ccccc2C1=O,6.45%
17,CO[C@@H]1CN(C)C(=O)c2cc(NC(=O)C3CC3)ccc2OC[C@H](C)N(C(=O)CN(C)C)C[C@H]1C,-1.48%
18,COc1ccc(-c2ccc3c(c2)O[C@@H](CN(C)CC2CCOCC2)[C@@H](C)CN([C@@H](C)CO)S3(=O)=O)cc1,5.61%
19,CCC(=O)N(C)C[C@H]1Oc2ncc(-c3ccc(C)cc3)cc2C(=O)N([C@@H](C)CO)C[C@@H]1C,-13%
20,C[C@@H]1COCc2cn(nn2)CC[C@H](C)C(=O)N1,-2.55%
21,COc1ccc2c3c(n(C)c2c1)[C@H](CO)N(C(=O)c1ccncc1)CC31CCN(CC2CC2)CC1,-1.91%
22,COc1ccccc1C#Cc1ccc([C@H]2[C@@H](C#N)N(C(=O)C3CCCCC3)[C@@H]2CO)cc1,-2.57%
23,O=C(O)C[C@H]1C=C[C@@H](NC(=O)Nc2cc(F)ccc2F)[C@@H](CO)O1,-9.56%
24,CC(=O)N1C[C@@H]2C(c3ccccc3)[C@H](C1)N2Cc1ccc(F)cc1 (stereo partly specified),-14.1% and 0.287%

row,SMILES,inhibition
1,CO[C@@H]1CN(C)C(=O)c2cc(NC(=O)c3cccc(Oc4ccccc4)c3)ccc2OC[C@H](C)NC[C@@H]1C,15.5%
2,CN1c2ccc(-c3cccc(C#N)c3)cc2[C@H]2[C@H](CCN2S(=O)(=O)c2cccc(F)c2)[C@@H]1CO,13.8%
3,Cc1cccc(CS(=O)(=O)c2ncc(Cl)c(C(=O)Nc3ccc(F)cc3)n2)c1,34.8% (active)
4,C[C@H](CO)N1C[C@H](C)[C@@H](CN(C)C(=O)Cc2ccccn2)Oc2cc(-c3cccc(C(=O)N(C)C)c3)ccc2S1(=O)=O,3.4%
5,O=C(C[C@@H]1CC[C@H](NC(=O)C2CCC2)[C@@H](CO)O1)NC1CCCCC1,-5.05%
6,CN(C)c1ccc2c(c1)[C@H]1C[C@H](CC(=O)NCc3ccc(Cl)cc3)O[C@H](CO)[C@H]1O2,1.04%
7,O=C(C1CCC1)N1CC[C@H]2[C@H](CO)Nc3ccc(-c4cccc(F)c4)cc3[C@H]21,-4.67%
8,CO[C@H]1CN(C)C(=O)c2cc(NC(=O)NC(C)C)ccc2OC[C@@H](C)NC[C@@H]1C,-16.2%
9,CCS(=O)(=O)Nc1ccc2c(c1)C(=O)N(C)[C@@H]1CC[C@@H](CC(=O)NC)O[C@H]1CO2,6.61%
10,c1ccc(-c2ccc(C3[C@@H]4CN(Cc5cccnc5)C[C@H]3N4)cc2)cc1 (stereo partly specified),-4.82% and -10.1%
11,COc1ccc(NC(=O)N2C[C@H](O)COC[C@H]3O[C@@H](CC(=O)N4CCN(C)CC4)CC[C@@H]32)cc1,-2.89%
12,C[C@H](CO)N1C[C@H](C)[C@H](CN(C)Cc2ccc(C(F)(F)F)cc2)OCCCC[C@H](C)Oc2ccc(NS(=O)(=O)c3ccc(Cl)cc3)cc2C1=O,-21%
13,O=C1C[C@@H](c2ccccc2)C(=O)N[C@H](c2ccc(F)cc2)C/C=C\CCN1,-8.29%
14,O=C(C[C@H]1C[C@H]2c3cc(NC(=O)NC4CCCC4)ccc3O[C@H]2[C@@H](CO)O1)NCc1ccc(-c2ccccc2)cc1,-25.6%
15,O=C1CCC(=O)N[C@H](c2ccccc2)C/C=C\CCN1,-1.16%
16,C[C@H](CO)N1C[C@H](C)[C@@H](CN(C)S(C)(=O)=O)Oc2cc(C#CC3CC3)ccc2S1(=O)=O,5.58%
17,CCC(=O)N(C)C[C@H]1Oc2ncc(-c3ccc(C#N)cc3)cc2C(=O)N([C@@H](C)CO)C[C@H]1C,-1.88%
18,Cc1cccc(-c2ccc(C3[C@H]4CNC[C@@H]3N4S(=O)(=O)c3ccccc3F)cc2)c1 (stereo partly specified),6.27% and -0.776%
19,CCCC(=O)Nc1ccc2c(c1)OC[C@H](C)N(CCc1ccccc1)C[C@H](C)[C@@H](OC)CN(C)C2=O,-9.33%
20,O=C(Nc1nc(-c2ccncc2)cs1)C1COc2ccccc2O1 (stereo unspecified),30.8% (active)
21,C[C@@H]1CCCCO[C@H](CN(C)C)[C@H](C)CN([C@@H](C)CO)C(=O)c2cc(NS(=O)(=O)c3cn(C)cn3)ccc2O1,-0.203%
22,C[C@@H]1CN([C@H](C)CO)S(=O)(=O)c2ccc(C#CC3CC3)cc2O[C@H]1CN(C)C(=O)C1CCCCC1,-1.06%
23,CC(C)NC(=O)N[C@@H]1CC[C@H](CC(=O)NC2Cc3ccccc3C2)O[C@H]1CO,10.9%
24,COc1ccc(-c2ccc3c(c2)[C@@H]2[C@@H](CCN2C(=O)NC2CCCC2)[C@@H](CO)N3C)cc1,5.47%

row,SMILES,inhibition
1,C[C@H]1CN(C)C(=O)c2cc(N(C)C)ccc2O[C@H]1CN(C)C(=O)OC(C)(C)C,-2.56%
2,O=C1NCCCOCc2cn(nn2)CC[C@@H]1Cc1ccc(-c2ccccc2)cc1,1.3%
3,O=C(OCC(O)C(O)COC(=O)c1ccccc1)c1ccccc1 (stereo unspecified),2.45% (active)
4,CN1C(=O)c2cc(NC(=O)Cc3ccccc3)ccc2OC[C@H]2O[C@H](CC(=O)NCc3ccc(Cl)cc3)CC[C@H]21,1.06%
5,CCc1nc2c(OCCOc3ccccc3)cccn2c1N(C)C(=O)c1ccc(OC)cc1,5.55%
6,COc1ccc(S(=O)(=O)N2C[C@H](O)COC[C@@H]3O[C@H](CC(=O)NCCN4CCCCC4)CC[C@H]32)cc1,4.18%
7,COc1ccc([C@@H]2C/C=C\C[C@@H](c3ccc4c(c3)OCO4)NC(=O)CCC(=O)N2)c(OC)c1,8.56%
8,C[C@H]1CN([C@@H](C)CO)C(=O)c2c(c3ccccc3n2C)-c2ccccc2CO[C@@H]1CN(C)CC1CCCCC1,-4.72%
9,CC[C@H]1CC=CC[C@@H](C)Oc2ccccc2C(=O)N(C)[C@H](Cc2ccccc2)C(=O)N1 (mixture of isomers),0.881%
10,CCc1nc2c(OCCOc3ccccc3)cccn2c1N(C)C(=O)c1ccccc1F,-0.297%
11,CC(=O)c1ccc(Nc2nc(C(N)c3ccccc3)cs2)cc1 (stereo unspecified),30.3% (active)
12,COc1cccc(C(=O)Nc2ccc3c(c2)OC[C@H](C)NC[C@H](C)[C@H](OC)CN(C)C3=O)c1,3.33%
13,COc1cccc(C#Cc2ccc3c(c2)[C@@H]2[C@@H](CCN2S(=O)(=O)c2ccc(C)cc2)[C@@H](CO)N3)c1,2.44%
14,CC(C)C#Cc1ccc2c(c1)O[C@@H](CN(C)C(=O)C1CCC1)[C@@H](C)CN([C@@H](C)CO)S2(=O)=O,-2.23%
15,CC(C)NC(=O)N[C@H]1CC[C@H](CC(=O)NCCCN(C)C)O[C@H]1CO,-22.3%
16,CNC[C@@H]1Oc2ccc(NC(C)=O)cc2CC(=O)N(C)C[C@@H]1C,-0.299%
17,CNC[C@H]1Oc2ccc(NC(=O)Nc3ccc(F)cc3)cc2C(=O)N([C@@H](C)CO)C[C@@H]1C,-0.84%
18,O=C(C[C@@H]1CC[C@@H](NC(=O)Nc2ccc(F)cc2)[C@H](CO)O1)NCCN1CCCC1,0.829%
19,Cc1noc(C)c1S(=O)(=O)N(C)C[C@H]1Oc2ccc(N(C)C)cc2C(=O)N([C@H](C)CO)C[C@@H]1C,-9.54%
20,CCC(=O)Nc1ccc2c(c1)C(=O)N(C)C[C@@H](OC)[C@@H](C)CN(C(=O)CN(C)C)[C@@H](C)CO2,2.05%
21,C[C@@H]1CN([C@@H](C)CO)C(=O)Cc2cc(NC(=O)Nc3ccc4c(c3)OCO4)ccc2O[C@H]1CN(C)S(=O)(=O)c1ccccc1,0.36%
22,O=C(N[C@@H]1CC[C@H](CCn2cc(-c3ccccc3)nn2)O[C@H]1CO)c1cnccn1,15%
23,CN(C)C(=O)c1ccc(-c2ccc([C@H]3[C@H](CO)N4C(=O)CN(C(=O)C5CCCC5)C[C@@H]34)cc2)cc1,0.201%
